Activity calls are given as the source filed them. No cut-off for these calls is given here.
Legend:
[1] = test system: Rattus norvegicus; experiment: Antihypertensive activity against DOCA-salt induced hypertension in albino rat assessed as reduction in systolic blood pressure at 10 mg/kg, po up to 360 mins by tail-cuff method; type: functional, organism-based; set-up: dose 10 mg/kg; details: Artery
How it was run: (§1)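 Rats given DOCA 20 mg/kg s.c. twice weekly in olive oil for 4 weeks, with 1% w/v NaCl as drinking water, reaching systolic 160–180 mm Hg. Rats were trained in restrainer and tail-cuff sessions. Compounds in 0.5% CMC were dosed at 10 mg/kg by oral feeding needle, with vehicle and nifedipine groups. BP was read before dosing and after, with the tail warmed at 37 °C for 2–5 min. Each compound was run three times in one week and readings averaged.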

[2] = test system: Rattus norvegicus; experiment: Antihypertensive activity against DOCA-salt induced hypertension in albino rat assessed as reduction in systolic blood pressure at 10 mg/kg, po after 900 mins by tail-cuff method; type: functional; details: Artery, 15 h; how it was run: as §1
[3] = test system: Rattus norvegicus; experiment: Antihypertensive activity against DOCA-salt induced hypertension in albino rat assessed as reduction in systolic blood pressure at 10 mg/kg, po after 720 mins by tail-cuff method; type: functional; details: Artery, 12 h; how it was run: as §1
[4] = test system: Rattus norvegicus; experiment: Antihypertensive activity against DOCA-salt induced hypertension in albino rat assessed as reduction in systolic blood pressure at 10 mg/kg, po after 600 mins by tail-cuff method; type: functional; details: Artery, 10 h; how it was run: as §1
[5] = test system: Rattus norvegicus; experiment: Antihypertensive activity against DOCA-salt induced hypertension in albino rat assessed as reduction in systolic blood pressure at 10 mg/kg, po after 360 mins by tail-cuff method; type: functional; details: Artery, 6 h; how it was run: as §1
[6] = test system: Rattus norvegicus; experiment: Antihypertensive activity against DOCA-salt induced hypertension in albino rat assessed as reduction in systolic blood pressure at 10 mg/kg, po after 300 mins by tail-cuff method; type: functional; details: Artery, 5 h; how it was run: as §1
[7] = test system: Rattus norvegicus; experiment: Antihypertensive activity against DOCA-salt induced hypertension in albino rat assessed as reduction in systolic blood pressure at 10 mg/kg, po after 240 mins by tail-cuff method; type: functional; details: Artery, 4 h; how it was run: as §1
[8] = test system: Rattus norvegicus; experiment: Antihypertensive activity against DOCA-salt induced hypertension in albino rat assessed as reduction in systolic blood pressure at 10 mg/kg, po after 180 mins by tail-cuff method; type: functional; details: Artery, 3 h; how it was run: as §1
[9] = test system: Rattus norvegicus; experiment: Antihypertensive activity against DOCA-salt induced hypertension in albino rat assessed as reduction in systolic blood pressure at 10 mg/kg, po after 120 mins by tail-cuff method; type: functional; details: Artery, 2 h; how it was run: as §1
[10] = test system: Rattus norvegicus; experiment: Antihypertensive activity against DOCA-salt induced hypertension in albino rat assessed as reduction in systolic blood pressure at 10 mg/kg, po after 60 mins by tail-cuff method; type: functional; details: Artery, 1 h; how it was run: as §1
[11] = test system: Rattus norvegicus; experiment: Antihypertensive activity against DOCA-salt induced hypertension in albino rat assessed as reduction in systolic blood pressure at 10 mg/kg, po after 30 mins by tail-cuff method; type: functional; details: Artery, 0.5 h; how it was run: as §1
[12] = test system: Rattus norvegicus; experiment: Antihypertensive activity against DOCA-salt induced hypertension in albino rat assessed as reduction in systolic blood pressure at 10 mg/kg, po after 15 mins by tail-cuff method; type: functional; details: Artery, 0.25 h; how it was run: as §1

| SMILES | Activity [1] | inhibition in vivo at 10 mg/kg [2] | inhibition in vivo at 10 mg/kg [3] | inhibition in vivo at 10 mg/kg [4] | inhibition in vivo at 10 mg/kg [5] | inhibition in vivo at 10 mg/kg [6] | inhibition in vivo at 10 mg/kg [7] | inhibition in vivo at 10 mg/kg [8] | inhibition in vivo at 10 mg/kg [9] | inhibition in vivo at 10 mg/kg [10] | inhibition in vivo at 10 mg/kg [11] | inhibition in vivo at 10 mg/kg [12] |
| --- | --- | --- | --- | --- | --- | --- | --- | --- | --- | --- | --- | --- |
| CC1=C(C(=O)Nc2ccc([N+](=O)[O-])cc2)C(c2cccc([N+](=O)[O-])c2)N=C(SCc2ccc(F)cc2)N1 (stereo unspecified) | Active | 15.4% | 20.1% | 30.3% | 36.1% | 27.2% | 22.6% | 17.5% | 13.4% | 7.2% | 4.1% | 2.6% |
| COc1ccc(C2N=C(SCc3ccccc3)NC(C)=C2C(=O)Nc2ccc(Br)cc2)cc1 (stereo unspecified) | Active | 5.6% | 7.2% | 11.3% | 18.6% | 16.4% | 13.3% | 10.3% | 8.2% | 5.6% | 2.6% | 1% |
| COc1ccc(C2N=C(SCc3cccc(Cl)c3)NC(C)=C2C(=O)Nc2ccc(F)cc2)cc1OC (stereo unspecified) | Active | 13.3% | 15.5% | 17.4% | 20.1% | 16.4% | 14.9% | 13.4% | 10.8% | 8.2% | 5.2% | 2.1% |
| CC1=C(C(=O)Nc2ccc([N+](=O)[O-])cc2)C(c2ccc(Br)cc2)N=C(SCc2ccccc2)N1 (stereo unspecified) | Active | 19.5% | 21.1% | 27.2% | 37.6% | 29.7% | 27.7% | 19.6% | 13.4% | 8.2% | 3.6% | 2.1% |
| COc1ccc(C2N=C(SCc3ccc(F)cc3)NC(C)=C2C(=O)Nc2ccc(F)cc2)cc1OC (stereo unspecified) | Active | 15.4% | 17% | 21% | 37.1% | 37.9% | 28.7% | 22.2% | 15.5% | 11.8% | 6.7% | 3.6% |
| CC1=C(C(=O)Nc2ccc(Br)cc2)C(c2ccc(Cl)cc2Cl)N=C(SCc2cccc(Cl)c2)N1 (stereo unspecified) | Active | 7.2% | 11.3% | 15.4% | 20.6% | 18.5% | 15.9% | 11.9% | 8.8% | 6.2% | 3.1% | 1.5% |
| CC1=C(C(=O)Nc2ccc([N+](=O)[O-])cc2)C(c2cccc([N+](=O)[O-])c2)N=C(SCc2ccccc2Cl)N1 (stereo unspecified) | Active | 7.2% | 11.3% | 13.3% | 17.5% | 15.9% | 12.8% | 9.3% | 7.7% | 6.7% | 3.6% | 2.1% |
| CC1=C(C(=O)Nc2ccc(F)cc2)C(c2ccc([N+](=O)[O-])cc2)N=C(SCc2ccc(F)cc2)N1 (stereo unspecified) | Active | 13.8% | 19.6% | 25.6% | 33% | 30.3% | 25.6% | 20.1% | 17% | 10.8% | 5.7% | 3.1% |

From ChEMBL document CHEMBL1275301, “Antihypertensive activity of newer 1,4-dihydro-5-pyrimidine carboxamides: synthesis and pharmacological evaluation” (2010)
